Measured values taken from ChEMBL document CHEMBL1123879, “Synthesis and antiarrhythmic activity of novel 3-alkyl-1-[omega-[4-[(alkylsulfonyl)amino]phenyl]-omega- hydroxyalkyl]-1H-imidazolium salts and related compounds” (J Med Chem, 1987).

Key:
[1] = system: Canis familiaris; experiment: In vivo intraduodenal activity in mongrel dogs was assessed by percent change in heart rate at active dose of 30 mg/kg, administered intradermally; assay type: functional, Canis lupus familiaris; settings: in the assay text read “intraduodenally” for “intradermally”
In short: (§1)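 Healthy dogs (8–20 kg) of either sex, pentobarbital 30 mg/kg iv, ventilated, temperature held at 36 ± 0.5 °C. Compound given intraduodenally as suspension in 0.5% tragacanth. HR, BP and FRP measured at 45 min postdose; second dose if FRP/conduction change below 12%. Active dose means FRP change ≥ 12%; HR and BP given as % change, mean ± SEM.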

[2] = system: Canis familiaris; experiment: In vivo antiarrhythmic efficacy in a programmed electrical stimulation (PES) model of mongrel dogs reported as number of animals effective at dose range of 0.3-30 mg/kg.; assay type: functional, Canis lupus familiaris, Heart
In short: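 Mongrel dogs (8–17 kg) with two-stage LAD occlusion 24 h earlier, anesthetized with thiopental 15 mg/kg and ventilated; open chest. PES induces SVT/VF; two control arrhythmias 30 min apart. Compound given as 10-min iv infusion, PES repeated 20 min later, dose escalated while still inducible; noninducibility counts as effective. HR and BP reported as % change at effective dose, mean ± SEM.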

[3] = species: Canis familiaris; experiment: Concentration that causes 20% increase in functional refractory period (FRP) was determined on isolated canine ventricular muscle fibers; NR = never reached; settings: Canis lupus familiaris; Muscle tissue
In short: (§2)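 Canine right ventricular papillary muscle strips superfused with O2/CO2-gassed saline at 36 ± 0.5 °C. Bipolar electrogram recording. Stimulated at 4× diastolic threshold (2 ms pulses), equilibrated 60 min. FRP measured at 1000 ms cycle length by S2 after every tenth S1 at shortening intervals. Cumulative concentrations; one compound per strip, with vehicle controls. Readout is concentration giving a 20% FRP change, or maximal change; log mean with 90% CI when n > 2.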

[4] = species: Canis familiaris; experiment: Maximum observed change in ADP95 from control value was determined in isolated canine cardiac uM; assay type: functional, Canis lupus familiaris
In short: (§3)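 Canine cardiac Purkinje fibres in gassed physiological saline (95% O2–5% CO2, pH 7.35–7.40) at 36 ± 0.5 °C. Paced at 1.0 Hz with 2 ms pulses at twice diastolic threshold. Intracellular microelectrode recording after up to 1 h of stabilisation; 30 min exposure per concentration; one compound per fibre, with vehicle controls. Readout is concentration giving a 20% change in APD95, or maximal APD95 change; log mean with 90% CI when n > 2.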

[5] = system: Canis familiaris; experiment: In vivo intraduodenal activity in mongrel dogs was assessed by percent change in blood pressure at active dose of 30 mg/kg, administered intradermally; assay type: functional, Canis lupus familiaris, Artery; settings: in the assay text read “intraduodenally” for “intradermally”; in short: as §1
[6] = species: Canis familiaris; experiment: Concentration that causes 20% increase in ADP95 (action potential duration at 95% repolarization) was determined on isolated canine cardiac Purkinje fibers (0.01-10 uM concentration range); assay type: functional, Canis lupus familiaris, Purkinje fiber; in short: as §3
[7] = species: Canis familiaris; experiment: Maximum observed change in FRP from control was determined in isolated canine ventricular muscle fibers at a concentration of 100 uM; assay type: functional, Canis lupus familiaris, Muscle tissue; in short: as §2
[8] = species: Canis familiaris; experiment: Maximum observed change in FRP from control was determined in isolated canine ventricular muscle fibers at a concentration of 10 uM; assay type: functional, Canis lupus familiaris, Muscle tissue; in short: as §2
[9] = system: Canis familiaris; experiment: In vivo intraduodenal activity in mongrel dogs was assessed by % change in heart rate (10 mg/kg administered intradermally); assay type: functional, Canis lupus familiaris; settings: in the assay text read “intraduodenally” for “intradermally”; in short: as §1
[10] = species: Canis familiaris; experiment: Concentration that causes 20% increase in ADP95 (action potential duration at 95% repolarization) was determined on isolated canine cardiac Purkinje fibers; assay type: functional, Canis lupus familiaris, Purkinje fiber; in short: as §3
[11] = species: Canis familiaris; experiment: Concentration that causes 20% increase in functional refractory period (FRP) was determined on isolated canine ventricular muscle fibers; design: species or system Canis lupus familiaris, Muscle tissue; in short: as §2
[12] = species: Canis familiaris; experiment: Maximum observed change in FRP from control was determined on isolated canine ventricular muscle fibers at a concentration of 100 uM; assay type: functional, Canis lupus familiaris, Muscle tissue; in short: as §2
[13] = system: Canis familiaris; experiment: In vivo intraduodenal activity in mongrel dogs was assessed by % change in blood pressure (10 mg/kg administered intradermally); assay type: functional, Canis lupus familiaris, Artery; settings: in the assay text read “intraduodenally” for “intradermally”; in short: as §1

Row | SMILES | Heart rate [1] [%] | No. effective [2] | Activity [3] | Max delta APD95 [4] [%] | Blood pressure [5] [%] | Activity [6] [µM] | Max delta FRP [7] [%] | Max delta FRP [8] [%] | Heart rate [9] [%] | Activity [10] [µM] | Activity [11] [µM] | Max delta FRP [12] [%] | Blood pressure [13] [%]
1 | C[n+]1ccn(CC(=O)c2ccc(NS(C)(=O)=O)cc2)c1.[Cl-] | -19 | 0 | Not recorded | 38 | 3 | 2.3 | 15 | – | – | – | – | – | –
2 | Cc1n(CC(O)c2ccc(NS(C)(=O)=O)cc2)cc[n+]1C.[Cl-] (stereo not given) | – | 0 | – | 51 | – | – | – | 44 | -20 | 0.8 | 0.2 | 56 | 3
